Sampled rows, rich in hits. Any-hit rate of the full collection: about 6.4%.
CHOP inhibitor = CHOP inhibition in unfolded protein response. CHO-K1 CHOP-promoter luciferase, tunicamycin-induced, 15-18 h. inhibition, % at 10 µM. actives 3.8% (n = 220,000). AID 2732;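 active means compounds that reduced the stress-induced luciferase reporter signal by more than about 70% of percent inhibition, limit read from the data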;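 further: 0% = tunicamycin plus vehicle and 100% = wells without tunicamycin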
EBV gp42 inh = EBV gp42 inhibition | Q1HVG2 | Fluorescence polarization binding assay, mP read-out | inhibition, % (tested at 21.74 µM) | actives 0.42% (n = 220,000) | AID 1085; in the data active means inhibition above about 50%
Target sequence (Q1HVG2 whole entry, looked up): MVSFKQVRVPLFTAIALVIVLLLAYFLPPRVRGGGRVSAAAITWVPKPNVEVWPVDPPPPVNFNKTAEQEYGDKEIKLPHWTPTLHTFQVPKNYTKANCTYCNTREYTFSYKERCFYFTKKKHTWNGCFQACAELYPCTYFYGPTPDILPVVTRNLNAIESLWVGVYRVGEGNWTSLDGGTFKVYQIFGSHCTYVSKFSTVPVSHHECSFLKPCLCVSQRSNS
MPTP inh = inhibitors of mitochondrial permeability transition pore | AID 602449 | actives 1.4% (n = 360,000) | inhibition, % at 10 µM | isolated mouse mitochondria, Ca2+ swelling absorbance, 30 min;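 active means inhibition of 50% or more, scaled per plate between neutral and stimulator controls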;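 further: 0% = DMSO wells given calcium and 100% = 1 mM EGTA wells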
TbMetRS inhib = blocks T. brucei methionyl-tRNA synthetase activity; purified T. brucei MetRS, ATP depletion, Kinase-Glo luminescence; inhibition, % at 11.9 µM; actives 0.4% (n = 360,000); AID 624268;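 active means inhibition above a per-plate cutoff of the control wells' mean inhibition plus 3 SD, cut at about 5.5% in these data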;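 further: 0% = DMSO wells median and 100% = median of wells with control inhibitor compound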
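Measured by: Kinase-Glo luciferase luminescence reporting remaining unconsumed ATP. Material: purified T. brucei MetRS enzyme. Doses: 11.9 µM compound single dose, 0.9% DMSO. Medium: HEPES buffer containing pyrophosphatase, BSA, spermine, DTT. Times: 15 min preincubation, 2 h reaction, all 25 °C. Reagent: methionine, ATP and bulk E. coli tRNA.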
GRIN3A LBD mod = modulates the human NR3A ligand-binding domain | Tm shift relative to glycine control, % at 25 µM | NR3A LBD differential scanning fluorimetry, Tm shift; 0% = protein alone, 100% = glycine-bound protein | actives 2.5% (n = 340,000);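 active means melting temperature shift of at least 10% of the positive control shift, at one fixed dose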
WT yeast gro inh = growth inhibition of WT yeast, mitochondrial fusion screen | mitochondrial fusion phenotypic screen, WT strain | inhibition, % at 10 µM | actives 2.1% (n = 190,000); in the data active means inhibition above about 58%; tested in S. cerevisiae
MPTP counter = mitochondrial membrane potential, counter-screen; shares compounds with MPTP inh; isolated mitochondria, Rhodamine 123 fluorescence; inhibition, % at 10 µM; actives 78% (n = 5,000); in the data active means inhibition above about 22%;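 further: 0% = DMSO vehicle and 100% = positive control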
MPTP swell DR = MPTP inhibition, dose response swelling confirmation. IC50, µM. actives 58% (n = 780). isolated mitochondria swelling, absorbance. shares compounds with MPTP inh; in the data active means IC50 below about 20 µM
MPTP counter DR = counter-screen for mitochondrial permeability transition pore inhibitors, dose response | shares compounds with MPTP inh | isolated mitochondria counterscreen, fluorescence read-out | IC50, µM | actives 49% (n = 780) | AID 651564; in the data active means IC50 below about 80 µM
TbMetRS confirm = confirmation of Trypanosoma brucei MetRS inhibitors; shares compounds with TbMetRS inhib; T. brucei MetRS enzyme, luminescence (ATP depletion); inhibition, % at 11.9 µM; actives 93% (n = 1,400); in the data active means inhibition above about 7%
Jurkat cytotox = kills Jurkat cells in T. brucei MetRS counterscreen. shares compounds with TbMetRS inhib. Jurkat cells viability, ATP luminescence. inhibition, % at 8.3 µM. actives 12% (n = 1,400). AID 624413; in the data active means inhibition above about 15%;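 further: 0% = vehicle and 100% = reference inhibitor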
TbMetRS FP orth = orthogonal test for Trypanosoma brucei MetRS inhibitors. inhibition, % at 11.9 µM. purified T. brucei MetRS, fluorescence polarization. shares compounds with TbMetRS inhib. actives 44% (n = 1,400); in the data active means inhibition above about 17%;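 further: 0% = vehicle wells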
An asterisk follows results filed as active; i = inactive; . = no result shown; ! = not confirmed by another sample.

SMILES | CHOP inhibitor | EBV gp42 inh | MPTP inh | TbMetRS inhib | GRIN3A LBD mod | WT yeast gro inh | MPTP counter | TbMetRS confirm | Jurkat cytotox | TbMetRS FP orth | others
COc1cc(OC)cc(C(=O)Nc2cccc(NC(=O)c3cc(OC)cc(OC)c3)n2)c1 | . | . | 4 | 0 | -9 | . | . | . | . | .
CC(=O)NS(=O)(=O)c1ccc(NC(=S)NC(=O)C(C)C)cc1 | 3 | -7 | 2 | -1 | -8 | 3 | . | . | . | .
Cc1ccc(SCc2nc3ccccc3n2CC(=O)Nc2ccc(Cl)cc2)cc1 | 45 | -14 | 87* | 17* | -1 | 26 | 87* | 22* | 2 | 89*
CC(/C=N/n1c(-c2ccc(C)cc2)n[nH]c1=S)=C\c1ccco1 | 49 | -6 | 2 | 0 | -6 | 8 | . | . | . | .
Cn1nc(C(F)(F)F)c(-c2ccc(Br)cc2)c1NC(=O)Nc1ccc(F)cc1F | 77* | -5 | 76* | 25* | 9 | . | 84* | 54* | 15 | 31*
CCN(CC)CCCN=Cc1c(-c2ccccc2)[nH]n(-c2nc3ccccc3s2)c1=O | -18 | -17 | 1 | 0 | -3 | . | . | . | . | .
C=CCc1cccc(/C=C/c2cc(=O)c3ccccc3[nH]2)c1O | 6 | -15 | 60* | 6.4* | -30 | -3 | 50* | 19* | 15* | 8
O=C(Nc1ccccc1)Nc1ccc(S(=O)(=O)N2CCCCC2)cc1 | 66 | -2 | 99* | 7.8* | 22* | 26 | 89* | 15* | 7 | 23*
O=C(Nc1ccc(F)c(Cl)c1)C1CC(=O)n2c(nc3ccccc32)N1 (stereo not drawn) | 76* | -7 | 0 | 74* | 1 | -13 | . | 90* | 7 | 76*
Cc1ccccc1N1CCN(C2CCCN(C(=O)c3ccccn3)C2)CC1 (stereo not drawn) | . | . | -1 | 0 | -5 | . | . | . | . | .
CC(O)c1cccc(NC(=O)CCC(=O)O)c1 (stereo not drawn) | -10 | -19 | 0 | 1 | -1 | 5 | . | . | . | .
CCc1ccccc1OCC(=O)Nc1cccc(S(=O)(=O)NC2=NCCCCC2)c1 | . | . | 0 | 20* | 3 | . | . | 40* | 4 | 18*
O=C(N/N=C/c1ccsc1)c1ccccn1 | -37 | -2 | 0 | -2 | 0 | 11 | . | . | . | .
COc1cccc(C2=CC(c3ccc(C)cc3)n3ncnc3N2)c1 (stereo not drawn) | 36 | 22 | . | . | . | 4 | . | . | . | .
O=C(CCN1C(=O)/C(=C/c2cccs2)SC1=S)Nc1cccc(C(=O)O)c1 | . | . | 1 | 0 | -10 | . | . | . | . | .
Nc1nc2ccccc2n1CCOc1ccccc1Cl | 69 | -14 | 74* | 67* | 1 | 19 | 19 | 80* | 8 | 44* | MPTP swell DR=9*;MPTP counter DR=27*
CCOC(=O)c1sc(Nc2ccccc2Cl)nc1C | 14 | 5 | 3 | 0 | 3 | . | . | . | . | .
Cc1cccc(-c2nc(NCCCN(C)C)c3ccccc3n2)c1 | . | . | -1 | 0 | -2 | . | . | . | . | .
Cc1ccc(NC(=O)CN2CC(C)SC2=NC2CCCCC2)cc1 (stereo not drawn) | . | -110 | 52*! | 12*! | -1 | 19 | -12 | 25* | 4 | 6 | MPTP swell DR=13*;MPTP counter DR=>80
Clc1ccc(CCNc2ncnc3nc[nH]c23)cc1 | . | -14 | 7 | 11* | 0 | 4 | . | 17* | 27* | 9
C/C(=N\NC(=O)c1cccc(Br)c1)c1ccccn1 | . | . | 0 | 0 | -3 | . | . | . | . | .
Fc1ccc2[nH]c3c(NCc4ccccc4)ncnc3c2c1 | . | . | 84* | 84* | -5 | . | 75* | 92* | 30* | 82*
Cc1ccc(C2CC2C(=O)NNC(=S)Nc2cccc(Cl)c2)cc1 (stereo not drawn) | 18 | -5 | 61* | 6.5* | 11* | 21 | 70* | 14* | 0 | 10
COCCCNC(=O)c1ccc(NC(C)=O)cc1 | -7 | -6 | -4 | -1 | -1 | -7 | . | . | . | .
Cc1ccc(S(=O)(=O)NNC(=O)Nc2ccc(Cl)c(Cl)c2)cc1 | 19 | -2 | 86* | 12* | 0 | 24 | 97* | 13* | 1 | 10
SMILES | CHOP inhibitor | EBV gp42 inh | MPTP inh | TbMetRS inhib | GRIN3A LBD mod | WT yeast gro inh | MPTP counter | TbMetRS confirm | Jurkat cytotox | TbMetRS FP orth | others
C/C(=N\NC(=O)C1CC1)c1cccc(NC(=O)c2cccc(Cl)c2)c1 | -27 | -12 | . | . | . | 0 | . | . | . | .
COc1ccc(C2CC(c3ccc(Cl)cc3Cl)Nc3nc(N)nn32)cc1 (stereo not drawn) | -2 | 3 | -2 | 7.5* | 2 | 1 | . | 14* | -4 | 0
C=CCc1cccc(CNc2cnc3ccccc3c2)c1O | . | . | 89* | 6.0* | -13 | . | 84* | 12* | 31* | 13
Cc1ccc2nc(SCC(=O)Nc3ccc(F)c([N+](=O)[O-])c3)[nH]c2c1 | 50 | 0 | 88* | 39* | 9 | 8 | 76* | 50* | 19* | 27*
O=C(O)c1ccccc1/C=N/N1CCN(C2c3ccccc3-c3ccccc32)CC1 | 6 | 2 | 2 | 0 | 0 | -2 | . | . | . | .
COc1ccc2[nH]c3c(NCCC4=CCCCC4)ncnc3c2c1 | 72* | -5 | 94* | 18* | 0 | 84* | 93* | 40* | 51* | 31*
Cc1ccc2nc(SC(C)C(=O)Nc3cccc([N+](=O)[O-])c3)[nH]c2c1 (stereo not drawn) | 48 | 6 | 59* | 38* | 0 | 21 | 85* | 64* | 3 | 37*
O=C(CN1CCOCC1)Nc1ccc(S(=O)(=O)NC2CCCCC2)cc1 | 35 | -11 | -1 | 0 | 0 | 6 | . | . | . | .
O=C(NCc1cccc(C(F)(F)F)c1)c1cccc(S(=O)(=O)NCc2ccccc2)c1 | 52 | 10 | 60* | 23* | -1 | -4 | 71* | 22* | 6 | 8
O=C(/C(=C/c1ccc(Cl)cc1)c1nc2ccccc2[nH]1)c1ccccc1 | -48 | -24 | 91* | 6.6* | 26* | 2 | 87* | 3 | 98* | 4
Cc1cccc(CC(Cc2nc3ccccc3[nH]2)c2nc3ccccc3[nH]2)c1 (stereo not drawn) | -77 | 0 | 89* | 8.4* | -3 | 13 | 110* | 21* | 10 | 9
Clc1ccc(OCCCN2CCCCC2)c(Br)c1 | 20 | -13 | 78* | 17* | -5 | 24 | -3 | 28* | 3 | 11 | MPTP swell DR=i;MPTP counter DR=>80

Bioassay records: PubChem BioAssay, several laboratories
